Data: ChEMBL document CHEMBL1275445, “Low beta-lactamase-negative ampicillin-resistant Haemophilus influenzae strains are best detected by testing amoxicillin susceptibility by the broth microdilution method” (2008)
In brackets after ≈: the same amount, converted by molar mass.

Experiments:
Assay type in all cases: functional
Haemophilus influenzae [1] = test: Antibacterial activity against Beta-lactamase negative Haemophilus influenzae with PBP3 mutation
Haemophilus influenzae [2] = test: Antibacterial activity against Beta-lactamase positive Haemophilus influenzae isolate harboring fst1 mutant gene after 20 to 24 hrs by broth microdilution method
Outline: (§1)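 Broth microdilution per CLSI on clinical H. influenzae isolates genotyped by ftsI/blaTEM PCR and sequencing. Medium: Mueller-Hinton broth with HTM supplement and yeast extract (5%). Inoculum about 5 x 10^5 CFU/ml, confirmed by colony counts on chocolate agar. Incubation 35°C, 20 to 24 h, 5% CO2. MIC was the lowest concentration inhibiting growth. Amoxicillin-clavulanic acid tested at 2:1. β-lactamase status determined by nitrocefin test.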

Haemophilus influenzae [3] = test: Antibacterial activity against Beta-lactamase negative Haemophilus influenzae isolate after 20 to 24 hrs by broth microdilution method; outline: as §1
Haemophilus influenzae [4] = test: Antibacterial activity against Beta-lactamase positive Haemophilus influenzae isolate harboring fst1 mutant gene after 20 to 24 hrs by Etest method
Outline: (§2)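 Etest on clinical H. influenzae isolates genotyped by ftsI/blaTEM sequencing. Overnight chocolate-agar colonies were suspended in saline to McFarland 0.5 and swabbed confluently onto 150-mm agar plates. Strips were placed radially, then plates incubated at 35°C in 5% CO2 for 20 to 24 h. MIC read where the inhibition ellipse meets the strip. Values rounded up to the next log2 step.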

Haemophilus influenzae [5] = test: Antibacterial activity against Beta-lactamase negative Haemophilus influenzae assessed as susceptible isolates after 20 to 24 hrs by Etest method
Outline: (§3)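 Confluent swab of agar plates with saline suspension of overnight chocolate-agar colonies at McFarland 0.5; Etest strips placed radially; 35°C, 5% CO2, 20–24 h. MIC read where the inhibition ellipse meets the strip, rounded up to next log2 concentration. β-lactamase status by nitrocephin chromogenic cephalosporin test; genotype by ftsI/blaTEM sequencing.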

Haemophilus influenzae [6] = test: Antibacterial activity against Beta-lactamase negative Haemophilus influenzae isolate after 20 to 24 hrs by Etest method; outline: as §2
Haemophilus influenzae [7] = test: Antibacterial activity against Beta-lactamase positive Haemophilus influenzae assessed as resistant isolates after 20 to 24 hrs by Etest method; outline: as §2
Haemophilus influenzae [8] = test: Antibacterial activity against Beta-lactamase positive Haemophilus influenzae isolate after 20 to 24 hrs by Etest method; outline: as §2
Haemophilus influenzae [9] = test: Antibacterial activity against Beta-lactamase positive Haemophilus influenzae assessed as susceptible isolates after 20 to 24 hrs by broth microdilution method; outline: as §1
Haemophilus influenzae [10] = test: Antibacterial activity against Beta-lactamase negative Haemophilus influenzae isolate harboring fst1 mutant gene after 20 to 24 hrs by broth microdilution method; outline: as §1
Haemophilus influenzae [11] = test: Antibacterial activity against Beta-lactamase negative Haemophilus influenzae harboring fst1 mutant gene assessed as susceptible isolates after 20 to 24 hrs by Etest method; outline: as §2
Haemophilus influenzae [12] = test: Antibacterial activity against Beta-lactamase positive Haemophilus influenzae isolate after 20 to 24 hrs by broth microdilution method
Outline: (§4)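 CLSI broth microdilution in Mueller-Hinton broth with HTM supplement and yeast extract (5%), inoculum about 5 x 10^5 CFU/ml (checked by colony counts on chocolate agar); 35°C, 20–24 h in 5% CO2. MIC = lowest concentration inhibiting growth; amoxicillin-clavulanic acid at 2:1. β-lactamase status by nitrocephin test.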

Haemophilus influenzae [13] = test: Antibacterial activity against Beta-lactamase negative Haemophilus influenzae harboring fst1 mutant gene assessed as resistant isolates after 20 to 24 hrs by broth microdilution method; outline: as §1
Haemophilus influenzae [14] = test: Antibacterial activity against Beta-lactamase negative Haemophilus influenzae harboring fst1 mutant gene assessed as susceptible isolates after 20 to 24 hrs by broth microdilution method; outline: as §1
Haemophilus influenzae [15] = test: Antibacterial activity against Beta-lactamase negative Haemophilus influenzae isolate harboring fst1 mutant gene after 20 to 24 hrs by Etest method; outline: as §2
Haemophilus influenzae [16] = test: Antibacterial activity against Beta-lactamase positive Haemophilus influenzae assessed as susceptible isolates after 20 to 24 hrs by Etest method; outline: as §3
Haemophilus influenzae [17] = test: Antibacterial activity against Beta-lactamase negative Haemophilus influenzae assessed as susceptible isolates after 20 to 24 hrs by broth microdilution method; outline: as §4
Haemophilus influenzae [18] = test: Antibacterial activity against Beta-lactamase positive Haemophilus influenzae assessed as resistant isolates after 20 to 24 hrs by broth microdilution method; outline: as §1
Haemophilus influenzae [19] = test: Antibacterial activity against Beta-lactamase negative Haemophilus influenzae harboring fst1 mutant gene assessed as resistant isolates after 20 to 24 hrs by Etest method; outline: as §2
Haemophilus influenzae [20] = test: Antibacterial activity against Beta-lactamase positive Haemophilus influenzae harboring fst1 mutant gene assessed as susceptible isolates after 20 to 24 hrs by broth microdilution method; outline: as §1
Haemophilus influenzae [21] = test: Antibacterial activity against Beta-lactamase positive Haemophilus influenzae harboring fst1 mutant gene assessed as resistant isolates after 20 to 24 hrs by Etest method; outline: as §2
Haemophilus influenzae [22] = test: Antibacterial activity against Beta-lactamase positive Haemophilus influenzae harboring fst1 mutant gene assessed as resistant isolates after 20 to 24 hrs by broth microdilution method; outline: as §1
Haemophilus influenzae [23] = test: Antibacterial activity against Beta-lactamase positive Haemophilus influenzae harboring fst1 mutant gene assessed as susceptible isolates after 20 to 24 hrs by Etest method; outline: as §2
Haemophilus influenzae [24] = test: Antibacterial activity against Beta-lactamase negative Haemophilus influenzae assessed as resistant isolates after 20 to 24 hrs by broth microdilution method; outline: as §1
Haemophilus influenzae [25] = test: Antibacterial activity against Beta-lactamase negative Haemophilus influenzae assessed as resistant isolates after 20 to 24 hrs by Etest method
Haemophilus influenzae [26] = test: Antibacterial activity against Beta-lactamase positive Haemophilus influenzae isolate harboring fst1 mutant gene after 20 to 24 hrs by broth microdilution method in presence of clavulanic acid
Outline: (§5)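 Broth microdilution per CLSI, with plates incubated in 5% CO2. Mueller-Hinton broth with HTM supplement and yeast extract (5%). Inoculum about 5 x 10^5 CFU/ml, checked by colony counts on chocolate agar. Amoxicillin-clavulanic acid at 2:1 ratio. 35°C, 20 to 24 h. MIC is the lowest concentration inhibiting growth. Isolates genotyped for ftsI/blaTEM by sequencing; β-lactamase by nitrocefin test.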

Haemophilus influenzae [27] = test: Antibacterial activity against Beta-lactamase positive Haemophilus influenzae isolate harboring fst1 mutant gene after 20 to 24 hrs by Etest method in presence of clavulanic acid
Outline: (§6)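 Etest on clinical H. influenzae isolates genotyped for ftsI and blaTEM by PCR and sequencing; β-lactamase status by nitrocefin chromogenic test. Colonies from overnight chocolate agar suspended in saline to McFarland 0.5, swabbed confluently onto 150-mm agar plates, strips placed radially; 35°C, 5% CO2, 20 to 24 h. MIC read where inhibition ellipse meets strip, rounded up to next log2 concentration.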

Haemophilus influenzae [28] = test: Antibacterial activity against Beta-lactamase negative Haemophilus influenzae isolate harboring fst1 mutant gene after 20 to 24 hrs by Etest method in presence of clavulanic acid; outline: as §6
Haemophilus influenzae [29] = test: Antibacterial activity against Beta-lactamase negative Haemophilus influenzae isolate after 20 to 24 hrs by broth microdilution method in presence of clavulanic acid; outline: as §5
Haemophilus influenzae [30] = test: Antibacterial activity against Beta-lactamase positive Haemophilus influenzae isolate after 20 to 24 hrs by Etest method in presence of clavulanic acid; outline: as §6
Haemophilus influenzae [31] = test: Antibacterial activity against Beta-lactamase positive Haemophilus influenzae isolate after 20 to 24 hrs by broth microdilution method in presence of clavulanic acid; outline: as §5
Haemophilus influenzae [32] = test: Antibacterial activity against Beta-lactamase negative Haemophilus influenzae isolate harboring fst1 mutant gene after 20 to 24 hrs by broth microdilution method in presence of clavulanic acid; outline: as §5
Haemophilus influenzae [33] = test: Antibacterial activity against Beta-lactamase negative Haemophilus influenzae isolate after 20 to 24 hrs by Etest method in presence of clavulanic acid; outline: as §6
Haemophilus influenzae [34] = test: Antibacterial activity against Beta-lactamase negative ampicillin-resistant Haemophilus influenzae isolate with SSN motif mutation after 20 to 24 hrs by disk diffusion method using <=29 mm disk
Outline: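 Disk diffusion per CLSI on HTM base with HTM supplement and yeast extract (5%). Inoculum McFarland 0.5. Incubation 20 to 24 h at 35°C in 5% CO2. Cefixime disk 5 µg. Isolates genotyped for ftsI (SSN motif) by PCR and sequencing. Zone diameter measured.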

Haemophilus influenzae [35] = test: Antibacterial activity against Beta-lactamase negative ampicillin-resistant Haemophilus influenzae isolate with SSN motif mutation after 20 to 24 hrs by Etest method; outline: as §2
Haemophilus influenzae [36] = test: Antibacterial activity against Beta-lactamase negative ampicillin-resistant Haemophilus influenzae isolate with SSN motif mutation after 20 to 24 hrs by broth microdilution method; outline: as §1

Compound | MIC50 (Haemophilus influenzae [3]) [µg/mL] | MIC90 (Haemophilus influenzae [3]) [µg/mL] | MIC50 (Haemophilus influenzae [4]) [µg/mL] | MIC90 (Haemophilus influenzae [4]) [µg/mL] | Activity (Haemophilus influenzae [5]) [%] | MIC50 (Haemophilus influenzae [6]) [µg/mL] | MIC90 (Haemophilus influenzae [6]) [µg/mL] | Activity (Haemophilus influenzae [7]) [%] | MIC50 (Haemophilus influenzae [8]) [µg/mL] | MIC90 (Haemophilus influenzae [8]) [µg/mL] | Activity (Haemophilus influenzae [9]) [%] | MIC50 (Haemophilus influenzae [10]) [µg/mL] | MIC90 (Haemophilus influenzae [10]) [µg/mL] | Activity (Haemophilus influenzae [11]) [%] | MIC50 (Haemophilus influenzae [12]) [µg/mL] | MIC90 (Haemophilus influenzae [12]) [µg/mL] | Activity (Haemophilus influenzae [13]) [%] | Activity (Haemophilus influenzae [14]) [%] | MIC50 (Haemophilus influenzae [15]) [µg/mL] | MIC90 (Haemophilus influenzae [15]) [µg/mL] | other results
CC1(C)S[C@@H]2[C@H](NC(=O)[C@H](N)c3ccccc3)C(=O)N2[C@H]1C(=O)O [AMPICILLIN] | ≤ 0.25 | 0.5 (≈ 1.43 µM) | 32 (≈ 91.6 µM) | 64 (≈ 183 µM) | 100 | 0.25 (≈ 0.715 µM) | 0.5 (≈ 1.43 µM) | 85 | 4 (≈ 11.4 µM) | 16 (≈ 45.8 µM) | 0 | 1 (≈ 2.86 µM) | 2 (≈ 5.72 µM) | 88.2 | ≥ 32 | ≥ 32 | 2.9 | 76.5 | 1 (≈ 2.86 µM) | 2 (≈ 5.72 µM) | MIC (Haemophilus influenzae [1]): >=2 ug; MIC (Haemophilus influenzae [2]): ≥ 32 µg/mL; MIC (Haemophilus influenzae [3]): ≤ 0.25 µg/mL; Activity (Haemophilus influenzae [16]): 5%; Activity (Haemophilus influenzae [17]): 100%
N[C@@H](C(=O)N[C@@H]1C(=O)N2C(C(=O)O)=C(Cl)CS[C@H]12)c1ccccc1 [CEFACLOR ANHYDROUS] | 2 (≈ 5.44 µM) | 4 (≈ 10.9 µM) | 4 (≈ 10.9 µM) | 32 (≈ 87 µM) | 100 | 1 (≈ 2.72 µM) | 2 (≈ 5.44 µM) | 0 | 1 (≈ 2.72 µM) | 2 (≈ 5.44 µM) | 0 | 8 (≈ 21.8 µM) | 8 (≈ 21.8 µM) | 76.5 | 8 (≈ 21.8 µM) | 16 (≈ 43.5 µM) | 0 | 94.1 | 4 (≈ 10.9 µM) | 16 (≈ 43.5 µM) | MIC50 (Haemophilus influenzae [2]): 8 µg/mL (≈ 21.8 µM); MIC90 (Haemophilus influenzae [2]): 16 µg/mL (≈ 43.5 µM); Activity (Haemophilus influenzae [18]): 5%; Activity (Haemophilus influenzae [19]): 5.9%; Activity (Haemophilus influenzae [20]): 80%; MIC (Haemophilus influenzae [8]): 1 µg/mL (≈ 2.72 µM); Activity (Haemophilus influenzae [21]): 20%; Activity (Haemophilus influenzae [22]): 0%; Activity (Haemophilus influenzae [23]): 73.3%; Activity (Haemophilus influenzae [16]): 100%; Activity (Haemophilus influenzae [24]): 0%; Activity (Haemophilus influenzae [25]): 0%; Activity (Haemophilus influenzae [17]): 100%
CC1(C)S[C@@H]2[C@H](NC(=O)[C@H](N)c3ccc(O)cc3)C(=O)N2[C@H]1C(=O)O [AMOXICILLIN] | 0.5 (≈ 1.37 µM) | 0.5 (≈ 1.37 µM) | 32 (≈ 87.6 µM) | 64 (≈ 175 µM) | 100 | 0.5 (≈ 1.37 µM) | 0.5 (≈ 1.37 µM) | 85 | 4 (≈ 10.9 µM) | 16 (≈ 43.8 µM) | 0 | 2 (≈ 5.47 µM) | 4 (≈ 10.9 µM) | 67.6 | ≥ 64 | ≥ 64 | 35.3 | 20.6 | 1 (≈ 2.74 µM) | 2 (≈ 5.47 µM) | MIC (Haemophilus influenzae [2]): ≥ 32 µg/mL; MIC (Haemophilus influenzae [3]): 0.5 µg/mL (≈ 1.37 µM); MIC (Haemophilus influenzae [26]): 1 µg/mL; MIC (Haemophilus influenzae [27]): 0.5 µg/mL; MIC (Haemophilus influenzae [28]): 0.25 µg/mL; MIC (Haemophilus influenzae [29]): 0.5 µg/mL; MIC (Haemophilus influenzae [30]): 0.25 µg/mL; Activity (Haemophilus influenzae [16]): 5%; MIC (Haemophilus influenzae [31]): 0.25 µg/mL; MIC (Haemophilus influenzae [32]): 0.5 µg/mL; MIC (Haemophilus influenzae [33]): 0.25 µg/mL; Activity (Haemophilus influenzae [17]): 100%
C=CC1=C(C(=O)O)N2C(=O)[C@@H](NC(=O)/C(=N\OCC(=O)O)c3csc(N)n3)[C@H]2SC1 [CEFIXIME] | – | – | – | – | – | – | – | – | – | – | – | – | – | – | – | – | – | – | – | – | MIC (Haemophilus influenzae [34]): ≥ 0.5 µg/mL; MIC (Haemophilus influenzae [35]): ≥ 0.5 µg/mL; MIC (Haemophilus influenzae [36]): ≥ 0.5 µg/mL
